Source: ChEMBL document CHEMBL2169798, “Discovery of a Plasmodium falciparum glucose-6-phosphate dehydrogenase 6-phosphogluconolactonase inhibitor (R,Z)-N-((1-ethylpyrrolidin-2-yl)methyl)-2-(2-fluorobenzylidene)-3-oxo-3,4-dihydro-2H-benzo[b][1,4]thiazine-6-carboxamide (ML276) that reduces parasite growth in vitro” (J Med Chem, 2012)

Assays:
[1] = biological target: Glucose-6-phosphate 1-dehydrogenase (Homo sapiens, UniProt P11413); assay: Inhibition of human glucose-6-phosphate dehydrogenase after 90 mins by resazurin/diaphorasecoupled assay
Chain of Glucose-6-phosphate 1-dehydrogenase (Homo sapiens, UniProt P11413) (P11413 whole entry): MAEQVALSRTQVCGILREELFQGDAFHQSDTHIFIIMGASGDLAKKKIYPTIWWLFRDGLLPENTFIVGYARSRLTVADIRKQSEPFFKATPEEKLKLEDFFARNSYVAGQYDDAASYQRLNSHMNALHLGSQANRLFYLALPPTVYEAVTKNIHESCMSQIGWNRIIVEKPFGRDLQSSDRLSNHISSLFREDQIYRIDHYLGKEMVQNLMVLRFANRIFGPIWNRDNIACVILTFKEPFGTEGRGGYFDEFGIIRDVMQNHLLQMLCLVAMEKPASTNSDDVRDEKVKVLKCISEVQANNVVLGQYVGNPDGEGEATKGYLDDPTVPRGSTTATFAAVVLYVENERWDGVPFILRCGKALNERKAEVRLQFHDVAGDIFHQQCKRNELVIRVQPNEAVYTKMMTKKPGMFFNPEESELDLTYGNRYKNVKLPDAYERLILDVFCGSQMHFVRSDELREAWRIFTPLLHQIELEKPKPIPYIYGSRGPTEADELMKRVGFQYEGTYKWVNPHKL
Summary of the method: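 Dose response with a top final concentration of […] and 0.8% final DMSO, in 50 mM Tris pH 7.5, 0.005% Tween 20 and 1 mg/mL BSA. The enzyme solution held 0.05 μg/mL hG6PD. The substrate solution held 0.64 mM G6P, 12 μM NADP+, 6.6 mM MgCl2, 2 U/mL diaphorase and 0.28 mM resazurin.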

[2] = biological target: T1, Glucose-6-phosphate 1-dehydrogenase (Plasmodium falciparum, UniProt Q25856); assay: Inhibition of Plasmodium falciparum glucose-6-phosphate dehydrogenase after 45 mins by orthogonal assay
T1 sequence (Q25856 whole entry): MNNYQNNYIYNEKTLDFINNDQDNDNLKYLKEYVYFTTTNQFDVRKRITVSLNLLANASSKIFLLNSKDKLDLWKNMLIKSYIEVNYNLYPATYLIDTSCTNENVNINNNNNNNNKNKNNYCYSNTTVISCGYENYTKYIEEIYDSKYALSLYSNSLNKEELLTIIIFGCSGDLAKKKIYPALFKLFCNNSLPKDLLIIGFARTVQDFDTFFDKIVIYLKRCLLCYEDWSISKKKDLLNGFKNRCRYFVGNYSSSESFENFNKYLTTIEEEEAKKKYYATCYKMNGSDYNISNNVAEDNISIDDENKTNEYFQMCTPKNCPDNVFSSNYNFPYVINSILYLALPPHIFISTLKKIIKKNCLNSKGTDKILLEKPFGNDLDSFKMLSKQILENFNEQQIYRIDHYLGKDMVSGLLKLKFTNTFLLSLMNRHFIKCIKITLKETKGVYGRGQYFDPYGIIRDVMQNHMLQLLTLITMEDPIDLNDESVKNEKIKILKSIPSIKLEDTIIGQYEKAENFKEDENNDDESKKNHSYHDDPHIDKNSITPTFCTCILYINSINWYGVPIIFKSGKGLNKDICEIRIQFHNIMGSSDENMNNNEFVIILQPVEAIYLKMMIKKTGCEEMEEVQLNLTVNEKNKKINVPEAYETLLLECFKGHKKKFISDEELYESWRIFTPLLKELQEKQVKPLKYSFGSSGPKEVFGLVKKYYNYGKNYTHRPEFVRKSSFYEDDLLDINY
Summary of the method: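 Direct NADPH read without coupling: PfGluPho (0.4 μg/mL enzyme solution) in 50 mM Tris pH 7.5, 0.005% Tween 20, 1 mg/mL BSA; substrate 40 μM G6P, 6 μM NADP+, 6.6 mM MgCl2.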

[3] = biological target: T1, Glucose-6-phosphate 1-dehydrogenase; assay: Inhibition of Plasmodium falciparum glucose-6-phosphate dehydrogenase after 2 hrs by resazurin/diaphorasecoupled assay

| Structure (SMILES) | IC50 [1] [µM] | IC50 [2] [µM] | IC50 [3] [µM] |
| --- | --- | --- | --- |
| NC1CCN(C(=O)c2ccc3c(c2)NC(=O)/C(=C/c2ccccc2F)S3)C1 (configuration not stated) | > 80 | 35 | 45 |
| CCCN(CCC)CCNC(=O)c1ccc2c(c1)NC(=O)/C(=C/c1ccc(C)cc1)S2 | > 80 | 45.9 | > 80 |
| CCN1CCCC1CNC(=O)c1ccc2c(c1)NC(=O)/C(=C/c1ccccc1Cl)S2 (configuration not stated) | > 80 | 3.3 | 2.56 |
| CC(C)(C)OC(=O)N1CCCC1CNC(=O)c1ccc2c(c1)NC(=O)/C(=C/c1ccccc1F)S2 (configuration not stated) | > 80 | 24.4 | > 80 |
| O=C1Nc2cc(C(=O)NCCN3CCCCCC3)ccc2S/C1=C\c1ccccc1Cl | > 80 | > 80 | 40.9 |
| CCN1CCCC1CNC(=O)c1ccc2c(c1)NC(=O)/C(=C/c1cccc3ccccc13)S2 (configuration not stated) | > 80 | 4.2 | 4.28 |
| CN1CCCC1CCNC(=O)c1ccc2c(c1)NC(=O)/C(=C/c1ccccc1F)S2 (configuration not stated) | > 80 | 45.2 | 22.7 |
| CN(C)CCNC(=O)c1ccc2c(c1)NC(=O)/C(=C/c1ccccc1F)S2 (stereo in doubt; 16) | > 80 |  |  |
| CCN1CCCC1CNC(=O)c1ccc2c(c1)NC(=O)CS2 (configuration not stated) |  |  | > 80 |
| CCN1CCCC1CNC(=O)c1ccc2c(c1)NC(=O)/C(=C/c1cccc(F)c1F)S2 (configuration not stated) | > 80 |  |  |
| O=C1Nc2cc(C(=O)NCCN3CCCCCC3)ccc2S/C1=C\c1ccccc1F | > 80 | 11 | 46.6 |
| COc1ccc(/C=C2\Sc3ccc(C(=O)NCCN4CCCC4)cc3NC2=O)cc1 | > 80 | > 80 | 49.7 |
| O=C1Nc2cc(C(=O)NCCN3CCOCC3)ccc2S/C1=C\c1ccccc1F | > 80 | > 80 | > 80 |
| CCN1CCCC1CNC(=O)c1ccc2c(c1)NC(=O)/C(=C/c1ccccc1F)S2 (racemic) | > 80 | 1.37 | 1.75 |
| O=C1Nc2cc(C(=O)NCCCN3CCCC3)ccc2S/C1=C\c1ccccc1 | > 80 | 22.3 | 9.3 |
| CCN1CCCC1CNC(=O)c1ccc2c(c1)NC(=O)C(Cc1ccccc1F)S2 (configuration not stated) | > 80 |  | > 80 |
| O=C1Nc2cc(C(=O)NCCCN3CCCC3)ccc2S/C1=C\c1cccc(Cl)c1 | > 80 |  |  |
| O=C1Nc2cc(C(=O)NCCN3CCCCC3)ccc2S/C1=C\c1ccccc1F | > 80 | 24 | 21.6 |
| CCN(CC)CCNC(=O)c1ccc2c(c1)NC(=O)/C(=C/c1ccccc1F)S2 (stereo in doubt; 22) | > 80 | 4.8 | 6.9 |
| CN(C)CCNC(=O)c1ccc2c(c1)NC(=O)/C(=C/c1cccc(Cl)c1)S2 | > 80 | 43.6 | 60 |
| CCN1CCCC1CNC(=O)c1ccc2c(c1)NC(=O)/C(=C/c1c(F)cccc1F)S2 (configuration not stated) | > 80 |  |  |
| CCN(CC)CCNC(=O)c1ccc2c(c1)NC(=O)/C(=C/c1ccccc1Cl)S2 | > 80 | 44.9 | 16.2 |
| O=C1Nc2cc(C(=O)NCc3ccccc3)ccc2S/C1=C\c1ccccc1F | > 80 | > 80 | > 80 |
| CCN1CCCC1CNC(=O)c1ccc2c(c1)NC(=O)/C(=C/c1ccc3ccccc3c1)S2 (configuration not stated) | > 80 | 2.88 | 2.39 |

| Structure (SMILES) | IC50 [1] [µM] | IC50 [2] [µM] | IC50 [3] [µM] |
| --- | --- | --- | --- |
| COc1ccc(/C=C2\Sc3ccc(C(=O)NCCN4CCCCCC4)cc3NC2=O)cc1 | > 80 | > 80 | > 80 |
| CCN(CC)CCNC(=O)c1ccc2c(c1)NC(=O)/C(=C/c1cccc(C)c1)S2 | > 80 |  |  |
| O=C1Nc2cc(C(=O)NCCN3CCCC3)ccc2S/C1=C\c1ccccc1Cl | > 80 | > 80 | 11.1 |
| CCN1CCCC1CNC(=O)c1ccc2c(c1)NC(=O)/C(=C/c1ccc(C)cc1)S2 (configuration not stated) | > 80 |  |  |
| O=C1Nc2cc(C(=O)NCC3CCCN3)ccc2S/C1=C\c1ccccc1F (configuration not stated) | > 80 |  |  |
| CN(C)CCNC(=O)c1ccc2c(c1)NC(=O)/C(=C/c1ccccc1F)S2 (stereo in doubt; 17) | > 80 |  |  |
| CCN1CCCC1CNC(=O)c1ccc2c(c1)NC(=O)/C(=C/c1cccc(F)c1)S2 (configuration not stated) | > 80 |  |  |
| CCN1CCCC1CNC(=O)c1ccc2c(c1)NC(=O)/C(=C/c1ccccc1)S2 (configuration not stated) | > 80 |  |  |
| CCN(CC)CCNC(=O)c1ccc2c(c1)NC(=O)/C(=C/c1ccc(OC)c(OC)c1)S2 | > 80 | 24.5 | 60 |
| CCN(CC)CCNC(=O)c1ccc2c(c1)NC(=O)/C(=C/c1ccccc1)S2 | > 80 | 18.4 | 8.8 |
| CCN1CCCC1CNC(=O)c1ccc2c(c1)NC(=O)/C(=C/c1ccc(F)cc1)S2 (configuration not stated) | > 80 | 2.06 | 1.41 |
| CCN1CCCC1CNC(=O)c1ccc2c(c1)NC(=O)/C(=C/c1ccccc1C)S2 (configuration not stated) | > 80 | 5.01 | 5.93 |
| COc1cccc(/C=C2\Sc3ccc(C(=O)NCCN4CCCCCC4)cc3NC2=O)c1 | > 80 | 58.5 | > 80 |
| O=C1Nc2cc(C(=O)NCCN3CCCC3)ccc2S/C1=C\c1ccccc1F (stereo in doubt; 29) | > 80 |  |  |
| CCN1CCCC1CNC(=O)c1ccc2c(c1)NC(=O)/C(=C/c1ccccc1OC)S2 (configuration not stated) | > 80 | 11.3 | 9.79 |
| O=C1Nc2cc(C(=O)NCCN3CCCC3)ccc2S/C1=C\c1ccccc1F (stereo in doubt; 28) | > 80 |  |  |
| CCCN(CCC)CCNC(=O)c1ccc2c(c1)NC(=O)/C(=C/c1ccccc1)S2 | > 80 | 27.2 | > 80 |
| CCN(CC)CCNC(=O)c1ccc2c(c1)NC(=O)/C(=C/c1ccccc1F)S2 (stereo in doubt; 21) | > 80 | 9.4 | 7.4 |
| CCN1CCC[C@H]1CNC(=O)c1ccc2c(c1)NC(=O)/C(=C/c1ccccc1F)S2 | > 80 | 4.7 | 6.6 |
| Cc1cccc(/C=C2\Sc3ccc(C(=O)NCCN4CCCC4)cc3NC2=O)c1 | > 80 | 8.8 | 11.8 |
| CCCN1CCCC1CNC(=O)c1ccc2c(c1)NC(=O)/C(=C/c1ccccc1F)S2 (configuration not stated) | > 80 |  |  |
| CN(C)c1ccccc1CNC(=O)c1ccc2c(c1)NC(=O)/C(=C/c1ccccc1F)S2 | > 80 | 67.8 | > 80 |
| COc1ccc(/C=C2\Sc3ccc(C(=O)NCCN(C)C)cc3NC2=O)cc1 | > 80 | > 80 | > 80 |
